Legend:
[1] = system: Mus musculus; assay: The maximum tolerated dose was evaluated in mice expressed in terms of mg/kg of body weight; format: functional
[2] = system: Human alphaherpesvirus 2; assay: In vitro antiviral activity was tested against herpes simplex virus type 2 (HSV-2); format: functional; settings: read-out: ED50 (the source's name)
Procedure, shortened: (§1)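 Vero cell monolayers, grown 24 h at 37 °C in 5% CO2 to confluency, were infected with HSV-2 (strain 333) at 100 TCID50 per well. After 30-min adsorption at 37 °C, compound was added in seven 0.5-log steps, final 5 × 10⁻⁶ to 5 × 10⁻³ M, in duplicate wells. After 72 h at 37 °C, the ED50 was taken as 50% inhibition of viral CPE versus untreated controls.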

[3] = system: Vaccinia virus; assay: In vitro antiviral activity was tested against vaccinia virus(VV) virus; format: functional; settings: Orthopoxvirus vaccinia; read-out: ED50 (the source's name)
[4] = system: Venezuelan equine encephalitis virus; assay: In vitro antiviral activity was tested against venezuelan equine encephalomyelitis (VEE) virus; format: functional; settings: read-out: ED50 (the source's name)
[5] = system: Rift Valley fever virus; assay: In vitro antiviral activity was tested against rift valley fever virus(RVF) virus; format: functional; settings: read-out: ED50 (the source's name)
[6] = system: Human respirovirus 3; assay: In vitro antiviral activity was tested against parainfluenza virus type 3 (para3) virus; format: functional, para influenza virus; settings: read-out: ED50 (the source's name)
[7] = system: Rift Valley fever virus; assay: (§2) Therapeutic index against Rift valley fever virus.; format: organism-based; settings: in vivo, read-out: Therapeutic index
[8] = system: Vero; assay: Maximum tolerated concentration (MTC) was evaluated in vero cells.; format: functional, Chlorocebus sabaeus
Procedure, shortened: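 Confluent, uninfected Vero monolayers were given compound in seven 0.5-log steps, final 5 × 10⁻⁶ to 5 × 10⁻³ M, one well per concentration, for 72 h at 37 °C in 5% CO2. Wells were checked by microscope for changes in morphology or monolayer density (lysis, rounding, detachment). The MTC is the lowest concentration giving visible cytotoxicity.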

[9] = system: Human respirovirus 3; assay: In vitro antiviral activity was tested against parainfluenza type 3 (para3) virus; format: functional, para influenza virus; settings: read-out: ED50 (the source's name)
[10] = system: Human alphaherpesvirus 2; assay: In vitro antiviral activity was tested against herpes simplex type 2 (HSV-2) virus; format: functional; settings: read-out: ED50 (the source's name)
[11] = system: Mus musculus; assay: The maximum tolerated dose was evaluated in mice (mg/kg of body weight).; format: functional
[12] = system: Rift Valley fever virus; assay: as §2; settings: read-out: Therapeutic index
[13] = system: Venezuelan equine encephalomyelitis virus (VEE); assay: Therapeutic index against Venezuelan equine encephalomyelitis virus.; format: organism-based; settings: venezuelan equine encephalitis virus, in vivo; read-out: Therapeutic index
[14] = system: Mus musculus; assay: The maximum tolerated dose was evaluated in mice and is expressed as mg/kg of body weight; format: functional
[15] = system: Venezuelan equine encephalomyelitis virus (VEE); assay: Therapeutic index against Venezuelan equine encephalomyelitis virus (VEE); settings: Venezuelan equine encephalitis virus; read-out: Therapeutic index
[16] = system: Human respirovirus 3; assay: In vitro against parainfluenza type 3 (para3) virus; format: functional, para influenza virus; settings: read-out: ED50 (the source's name)
[17] = system: Vaccinia virus; assay: In vitro antiviral activity was tested against vaccinia virus(VV); format: functional; settings: Orthopoxvirus vaccinia; read-out: ED50 (the source's name)
[18] = system: Mus musculus; assay: The maximum tolerated dose was evaluated in mice and expressed in terms of mg/kg of body weight; format: functional
[19] = system: Human alphaherpesvirus 2; assay: In vitro antiviral activity was tested against herpes simplex type 2 (HSV-2); format: functional; settings: read-out: ED50 (the source's name); procedure, shortened: as §1

SMILES | MTC [1] [mg/kg] | EC50 [2] [µM] | EC50 [3] [µM] | EC50 [4] [µM] | EC50 [5] [µM] | EC50 [6] [µM] | selectivity ratio [7] | MTC [8] [mM] | EC50 [9] [µM] | EC50 [10] [µM] | MTC [11] [mg/kg] | selectivity ratio [12] | selectivity ratio [13] | MTC [14] [mg/kg] | selectivity ratio [15] | EC50 [16] [µM] | EC50 [17] [µM] | MTC [18] [mg/kg] | EC50 [19] [µM]
CCSc1c(C(N)=O)ncn1C1O[C@H](CO)[C@@H](O)[C@H]1O (stereo partly drawn) | >121 | > 5000 | 2600 | > 2000 | > 2000 | > 5000 | 1.4 | >5 |  |  |  |  |  |  |  |  |  |  | 
Cc1c(C(N)=O)ncn1C1O[C@H](CO)[C@@H](O)[C@H]1O (stereo partly drawn) |  |  | 1400 |  | 1800 |  |  | 1.6 | 500 | 4000 |  |  |  |  |  |  |  |  | 
NC(=O)c1ncn([C@@H]2O[C@H](CO)[C@@H](O)[C@H]2O)n1 [RIBAVIRIN] |  |  |  |  |  |  |  |  |  |  | >100 | 4 | 1.5 |  |  |  |  |  | 
CSc1c(C(N)=O)ncn1C1O[C@H](CO)[C@@H](O)[C@H]1O (stereo partly drawn) |  | 4100 | 280 | > 1700 | 1800 |  | 1.2 | 1.6 | 730 |  |  |  |  | >100 | 0.9 |  |  |  | 
CS(=O)(=O)c1c(C(N)=O)ncn1C1O[C@H](CO)[C@@H](O)[C@H]1O (stereo partly drawn) |  |  |  | 650 | 8.7 |  | 2.8 | >5 |  | 5000 |  |  | 1.4 |  |  | > 5000 | > 5000 | >400 | 
NC(=O)c1ncn(C2O[C@H](CO)[C@@H](O)[C@H]2O)c1S (stereo partly drawn) |  |  |  | > 2000 | > 2000 |  | 1.1 | >5 | 5000 |  |  |  |  |  |  |  | 3800 | >110 | > 5000
CCS(=O)(=O)c1c(C(N)=O)ncn1C1O[C@H](CO)[C@@H](O)[C@H]1O (stereo partly drawn) |  |  |  | > 2000 | > 2000 |  | 1.21 | >5 | > 5000 |  |  |  |  |  |  |  | 3500 | >134 | > 5000
NC(=O)c1ncn(C2O[C@H](CO)[C@@H](O)[C@H]2O)c1SCc1ccccc1 (stereo partly drawn) |  |  | 230 | 1000 | 1000 |  | 1.9 | >5 | 4400 |  |  |  |  |  |  |  |  | >146 | > 5000

— ChEMBL document CHEMBL1123027, “Synthesis and biological activity of 5-thiobredinin and certain related 5-substituted imidazole-4-carboxamide ribonucleosides” (J Med Chem, 1985)
